Only some compounds are listed: those with a hit (about 2.4% of all), similar ones and a draw of the others.
MT stabilizer: microtubule stabilizers in HeLa cells, primary screen, imaging, high-content imaging; AID 2205, 2009; actives 0.83% (n = 200,000); % tubulin-high responders, % at 10 µM; HeLa tubulin immunostaining HCS, 24 h; share of cells brighter than vehicle mean+2SD;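 active = plate Z-score above 3 for both tubulin-high and condensed-nucleus cell shares, with cell loss under 80%, at 10 µM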;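 also: anti alpha tubulin signal scored within the nucleus-defined area of each cell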
bCat nuc transl: modulators of beta-catenin nuclear translocation, primary screen, imaging, HeLa cells, immunofluorescence, high-content; nuclear translocation activity, % at 5 µM; actives 0.3% (n = 190,000);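 active = nuclear translocation activity above 50% at 5 µM, with a well cell count of 50 or more; inconclusive = wells under 50 cells across six images, flagged as toxic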;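 also: per-cell ratio of nuclear to cytoplasmic median beta-catenin stain intensity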
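test system = HeLa cells, endogenous beta-catenin | dosing = single 5 µM dose plus 0.02–20 µM confirmation series | times = compound treatment 24 h, 37°C, 5% CO2 | technique = beta-catenin immunofluorescence imaging with DAPI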
INS promoter inh: inhibitors of insulin promoter-driven GFP, primary screen, imaging, TRM-6 cells, eGFP reporter, cell count | reporter expression induced with tamoxifen | actives 0.9% (n = 130,000) | inhibition, % at 2 µM;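 active = inhibition above the mean plus 3 SD, with well images judged a real hit on visual review, cut at about 60% in these data, passing the limit was not always enough; inconclusive = inhibition over the cutoff but images rejected on review; inactive = inhibition not above the cutoff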
HSV replic up: enhancers of HSV replication in host cells, fold increase, host cell viability; HSV replication augmentation in cells; maximum fold increase; actives 0.005% (n = 220,000); AID 1956, 2009; in the data active = maximum fold increase above about 1.5; inconclusive = no clear call, values can overlap the other calls; tested in PC3 cells
ROMK primary: ROMK potassium channel modulators, primary screen, cell-based, thallium flux, MLSMR library; ATP-sensitive inward rectifier potassium channel 1 (Homo sapiens), P48048; Tet-inducible ROMK, thallium flux fluorescence; actives lie on both sides; B-score at 10 µM; actives 2% (n = 130,000); AID 1918, 2009;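 active = signal ratio slope over the read window, or its plate-corrected B-score, at least 3 SD from the plate mean, either direction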;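 also: B-score of the F/F0 ratio slope over 7 to 12 s after thallium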
Target sequence (P48048 whole entry, looked up): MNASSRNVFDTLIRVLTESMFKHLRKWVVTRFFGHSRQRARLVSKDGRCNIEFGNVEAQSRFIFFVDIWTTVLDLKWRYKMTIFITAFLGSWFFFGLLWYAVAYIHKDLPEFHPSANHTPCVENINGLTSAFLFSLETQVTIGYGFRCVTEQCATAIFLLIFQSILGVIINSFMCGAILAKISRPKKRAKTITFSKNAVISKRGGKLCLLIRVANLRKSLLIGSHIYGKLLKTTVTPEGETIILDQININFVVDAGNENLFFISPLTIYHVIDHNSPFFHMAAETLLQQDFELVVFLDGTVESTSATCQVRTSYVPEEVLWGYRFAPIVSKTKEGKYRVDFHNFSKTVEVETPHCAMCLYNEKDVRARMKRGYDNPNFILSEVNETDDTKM
ROMK hit retest: ROMK channel modulator hit retest, confirmation, cell-based, thallium flux, duplicate, resupplied hits; fluorescence ratio; active compounds read low; actives 54% (n = 3,000); shares compounds with ROMK primary; AID 1917, 2009; normalized thallium flux (F/F0 slope) at 10 µM;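 active = Flux at 10 µM at least 3 SD below or above vehicle control mean in one or both replicates; inconclusive = no clear call, values can overlap the other calls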
Numbers stand for hits; . = inactive; ? = inconclusive; / = no result given.

SMILES	MT stabilizer	bCat nuc transl	INS promoter inh	HSV replic up	ROMK primary	ROMK hit retest
Cc1ccc(NC(C#N)c2ccccc2OCc2ccccc2)cc1 (stereo unspecified)	.	.	/	/	/	.
CC1CCC(C(C)C)C(OC(=O)Cn2c(-c3ccc(Br)cc3)[n+](C)c3ccccc32)C1 (stereo unspecified)	.	.	.	.	-6.83	0.0439
O=C(Nc1ccc2oc(-c3cccnc3)nc2c1)c1cccnc1	.	.	/	.	-5.1	.
COc1ccc(CCN=C(N)NS(=O)(=O)c2ccc(C)c(C)c2)cc1	.	.	.	.	/	/
S=C(NN=C(C1CC1)C1CC1)Nc1ccccc1	.	.	.	.	.	/
c1ccc(Cc2nnc(N3CCCCC3)c3ccccc23)cc1	.	.	/	.	-2.2	0.067
CCCCCCCCNc1ncnc2ccccc12	.	.	.	.	.	/
CCCn1c(=N)n(CC(=O)c2ccc([N+](=O)[O-])cc2)c2ccccc21	.	.	.	.	-4.4	.
CC(C)OCCCNC(=O)c1ccc(NS(C)(=O)=O)cc1	.	.	.	/	/	.
CCOc1ccc(C2=C(C=Nc3c(C)n(C)n(-c4ccccc4)c3=O)C(c3ccc(F)cc3)c3ccccc3O2)cc1 (stereo unspecified)	.	/	.	?	.	/
COc1ccc(NCC(=O)n2c(C)c(C)c3ccccc32)cc1OC	/	.	/	.	/	/
COc1ccc(C(=O)N2CCN(c3ccc([N+](=O)[O-])c(NCCc4ccc(OC)c(OC)c4)c3)CC2)cc1	.	.	.	.	/	0.06
Fc1cccc(-c2cc3nc4c(c(N5CCOCC5)n3n2)CCCC4)c1	.	.	.	.	/	/
NC(=O)c1cc(-c2ccccc2)nc(Oc2ccccc2)n1	.	.	.	.	-3.6	.
Clc1cccc(-c2cc3nc4c(c(N5CCOCC5)n3n2)CCCC4)c1	.	.	.	.	-3.9	0.064
CSc1n[nH]c(NCc2ccc(C)cc2)n1	.	.	.	.	.	/
CC(C)(C)NC(=O)CN(Cc1cccs1)C(=O)C1COc2ccccc2O1 (stereo unspecified)	.	.	.	.	/	/
COc1cc(NS(=O)(=O)c2ccc(NC(=O)/C(=C\c3ccccc3OC)NC(=O)c3ccccc3)cc2)nc(OC)n1	.	.	.	.	/	/
COc1ccccc1-n1cc(CN2CCN(C3CCCCC3)C(CCO)C2)cn1 (stereo unspecified)	.	.	/	.	.	/
COc1ccc(/C=C(\C#N)C(=O)N2CCOCC2)cc1Br	.	.	.	/	-3.7	0.051
COc1cc(CNCCN2CCOCC2)ccc1OCc1ccc(Cl)cc1	.	/	.	.	.	/
CC1(C)CC(=O)C(C(C#Cc2ccccc2)C2=C(O)CC(C)(C)CC2=O)=C(O)C1	.	.	.	.	/	/
CC(C)c1nc(SCC(=O)Nc2c[nH]c(=O)[nH]c2=O)c2cnn(-c3ccccc3)c2n1	.	.	/	.	0.42	.
COc1cc(C(=O)Nc2nc(C)c(Cc3ccc4c(c3)OCO4)s2)cc(OC)c1OC	15	.	.	.	2.6	0.11
Cc1ccc(C(=O)CSc2nnc(C)s2)cc1	.	.	.	.	.	/
SMILES	MT stabilizer	bCat nuc transl	INS promoter inh	HSV replic up	ROMK primary	ROMK hit retest
O=C1Nc2ccccc2/C1=C/C(=O)c1cccs1	.	.	.	.	-5.6	0.039
CC(=O)Nc1cccc(C(=O)/C=C/c2ccc(N(C)C)cc2)c1	.	.	.	.	-3.7	0.048
O=C(NCC1CCCO1)C(c1ccc(F)cc1)N(CC1CCCO1)C(=O)c1ccc(-c2ccccc2)[nH]1 (stereo unspecified)	.	.	/	.	-3.2	0.059
CCCN1CCN(c2ncnc3c2nnn3Cc2ccccc2)CC1	58	72	/	/	.	/
COc1ccc(OC)c(NC(=O)c2sc3nc(Cc4ccccc4)cc(C(F)(F)F)c3c2N)c1	.	.	.	.	-4.23	0.0327
Cc1ccc(C(C)C)c(OCc2nn(CC(=O)c3ccc(OC(F)F)cc3)c3[n+]2CCCCC3)c1	.	.	/	.	-4.15	0.0549
COc1cc(Nc2ncnc(N)n2)cc(OC)c1	/	.	/	.	.	/
COC(=O)c1ccc(COc2ncnc3c(Cl)cc(Cl)cc23)o1	.	.	.	.	.	/
Cc1nc(Nc2ccccc2)sc1C(=O)c1ccccc1	/	.	/	.	/	/
Cc1nn(-c2ccc(F)cc2)c(C)c1NS(=O)(=O)c1ccc(Cl)cc1	.	/	.	.	/	/
Cc1ccc2cc(CN(CCCN3CCOCC3)C(c3nnnn3Cc3ccco3)C(C)C)c(=O)[nH]c2c1C (stereo unspecified)	.	/	.	.	.	/
O=C(COc1ncnc2scc(-c3ccc(Cl)cc3)c12)NCc1ccco1	.	.	.	.	/	0.061
O=C(COC(=O)C1CC2C=CC1C2)Nc1cccc(S(=O)(=O)N2CCOCC2)c1 (stereo unspecified)	/	.	/	.	/	.
CCn1c(/C=C/Nc2ccccc2)[n+](CC)c2ccc(Cl)cc21	.	.	.	.	-3.2	?
O=C1c2oc3ccc(F)cc3c(=O)c2C(c2ccccc2)N1CC1CCCO1 (stereo unspecified)	.	.	.	.	.	/
CCC1(C(=O)c2ccc(Cl)cc2)C2c3ccccc3OC(=O)C21C(=O)Nc1ccccc1 (stereo unspecified)	.	.	/	.	/	/
O=C(O)c1cc(N2N=C(C(F)(F)F)/C(=C/C=C/c3ccco3)C2=O)ccc1Cl	.	.	.	.	-5.3	0.049
Cc1cc(-c2ccccc2C(=O)NC2CCCCC2)on1	/	.	/	.	/	/
COc1ccccc1C(=O)Nc1c(C)n(C)n(-c2ccccc2)c1=O	.	.	/	.	/	/
O=C(Nc1nccs1)c1ccc2c(=O)n3c(nc2c1)CCCCC3	.	.	/	.	/	/
CC1=NN(CCC#N)C(=O)/C1=C/c1ccc(N(C)C)cc1	.	.	.	.	.	/
COc1cccc(Cn2cc(N)cn2)c1	.	.	.	.	.	/
COc1ccccc1Nc1nc(C)cs1	.	.	.	.	/	/
CC(=O)CSc1nc2cc3c(cc2cc1C#N)OCCO3	.	.	.	/	-3.26	0.0543
COc1cccc2cc(C(=O)Nc3ccc(S(=O)(=O)NCC4CCCO4)cc3)c(=O)oc12 (stereo unspecified)	/	.	/	.	.	/
SMILES	MT stabilizer	bCat nuc transl	INS promoter inh	HSV replic up	ROMK primary	ROMK hit retest
O=C(NCCN1CCOCC1)c1ccccc1[N+](=O)[O-]	.	.	/	.	3.1	.
c1cnc(N2CCN(c3ncnc4c3oc3ccccc34)CC2)nc1	/	.	/	/	/	/
Cc1ccc(NC(=S)N(CCCN2CCCC2)Cc2cccn2Cc2ccc(Cl)cc2)cc1C	.	.	.	.	-2.8	0.062
Cc1cc(/C=N/NC(=O)c2ccsc2)c(C)n1-c1cnccn1	.	.	.	.	.	.
CC1CCCN(C(=O)CSc2nnc(-c3ccncc3)n2C)C1 (stereo unspecified)	.	.	.	.	.	/
CCC1CCCCN1C(=O)COc1c(Br)cc(Br)c2cccnc12 (stereo unspecified)	.	.	/	.	-4.1	0.059
Cc1ccc(NC(=S)N(CCCN2CCCC2)Cc2cccn2Cc2ccc(Cl)cc2)cc1Cl	.	.	.	/	/	/
